Experimental data as given in ChEMBL document CHEMBL4613234, “Auxiliary in vitro and in vivo biological evaluation of hydrogen peroxide sensitive prodrugs of methotrexate and aminopterin for the treatment of rheumatoid arthritis” (Bioorg Med Chem, 2020).
The source made the active and inactive calls. The rule behind the calls is not given here.

Key:
HEK293 [1] = assay: Cytotoxicity against human HEK293 cells assessed as reduction in cell viability incubated for 48 hrs in absence of ROS scavenger pyruvate by Alamar blue assay; assay type: cell-based; conditions: HEK293, 48 h
How it was run: (§1)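 HL-60, HEK293 and HeLa cells exposed to compound for 48 h with or without pyruvate as ROS scavenger; viability read by Alamar blue; IC50 in nM, mean of at least three replicates ± SEM.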

[2] = Prodrug activation in PBS buffer assessed as H2O2-formation of methotrexate at pH 7.4 measured up to 24 hrs by RP-HPLC/UV analysis; assay type: physicochemical; conditions: pH 7.4, 24 h
[3] = Half life of compound in culture media in absence of ROS scavenger pyruvate; assay type: physicochemical
[4] = Permeability of compound across artificial lipid/oil/lipid tri-layer membrane by PAMPA assay
[5] = Prodrug activation in PBS buffer assessed as H2O2-mediated hydrolysis by measuring half life at pH 7.4 measured up to 24 hrs by RP-HPLC/UV analysis; assay type: physicochemical; conditions: pH 7.4, 24 h
HL-60 [6] = assay: Cytotoxicity against human HL60 cells assessed as reduction in cell viability incubated for 48 hrs in absence of ROS scavenger pyruvate by Alamar blue assay; assay type: cell-based; conditions: HL-60, 48 h; how it was run: as §1
[7] = Half life in human HEK293 cells in absence of ROS scavenger pyruvate; assay type: ADME, cell-based
HL-60 [8] = assay: Cytotoxicity against human HL60 cells assessed reduction in cell viability incubated for 48 hrs in presence of ROS scavenger pyruvate by Alamar blue assay; assay type: cell-based; conditions: HL-60, 48 h; how it was run: as §1
[9] = Half life of compound in PBS buffer; assay type: physicochemical
Rattus norvegicus [10] = assay: Antiarthritic activity in dark agouti rat model of collagen-induced arthritis assessed as decrease in disease severity at 0.3 mg/kg, ip administered on day 17 and treated until day 31 by macroscopic observation analysis; assay type: functional, organism-based
How it was run: (§2)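 Dark agouti rats with collagen-induced arthritis; daily i.p. dosing from disease onset (day 17), doses equimolar to 0.3 mg/kg MTX, DMSO kept at 2% (v/v). Arthritis scored macroscopically three times weekly: 1 point per swollen toe, 1 per swollen foot knuckle, 5 for swollen ankle, 0–15 per limb, maximum 60 per rat. n = 8 per group, 10 for vehicle; mean ± SEM.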

[11] = Apparent intrinsic clearance in rat liver microsomes; assay type: ADME, Microsome; conditions: read-out: CLH
How it was run: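 Apparent intrinsic clearance (CL'int, mL/min/kg) determined in pooled rat liver microsomes.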

HL-60 [12] = assay: Induction of apoptosis in human HL60 cells assessed as apoptotic cells at 0.1 to 10 uM in absence of ROS scavenger pyruvate by annexin V-FITC/propidium iodide staining based flow cytometry (reference value: 3 %); assay type: functional
How it was run: (§3)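 HL-60 cells in RPMI without pyruvate, treated 48 h at 10, 1 and 0.1 μM (vehicle 0.1% DMSO); annexin V/PI staining, flow cytometry gating singlets, apoptotic fraction taken as P4 + P5 populations; at least triplicates, mean ± SD; two-tailed unpaired t-test, p < 0.05.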

HeLa [13] = assay: Cytotoxicity against human HeLa cells assessed as reduction in cell viability incubated for 48 hrs in presence of ROS scavenger pyruvate by Alamar blue assay; assay type: cell-based; how it was run: as §1
HeLa [14] = assay: Cytotoxicity against human HeLa cells assessed as reduction in cell viability incubated for 48 hrs in absence of ROS scavenger pyruvate by Alamar blue assay; assay type: cell-based; how it was run: as §1
HL-60 [15] = assay: Induction of apoptosis in human HL60 cells assessed as apoptotic cells at 0.1 uM in absence of ROS scavenger pyruvate by annexin V-FITC/propidium iodide staining based flow cytometry (reference value: 3 %); assay type: functional; how it was run: as §3
HEK293 [16] = assay: Cytotoxicity against human HEK293 cells assessed as reduction in cell viability incubated for 48 hrs in presence of ROS scavenger pyruvate by Alamar blue assay; assay type: cell-based; conditions: HEK293, 48 h; how it was run: as §1
[17] = (§4) Ratio of IC50 for human HL60 cells assessed as reduction in cell viability incubated for 48 hrs in presence of ROS scavenger pyruvate by Alamar blue assay to IC50 for human HL60 cells assessed as reduction in cell viability incubated for 48 hrs in absence of ROS scavenger pyruvate by Alamar blue assay; assay type: cell-based, HL-60; conditions: read-out: Ratio IC50
How it was run: (§5)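 Ratio of 48 h Alamar blue IC50 values with versus without pyruvate as ROS scavenger, in HEK293 or HL-60 cells; each IC50 from at least three replicates.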

[18] = Half life in human HEK293 cells in presence of paraquat and absence of ROS scavenger pyruvate; assay type: ADME, cell-based
[19] = Half life in rat plasma; assay type: ADME, cell-free
How it was run: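 Reconstituted freeze-dried rat plasma diluted 1:1 with PBS to pH 7.4, incubated at 37 °C; half-life determined.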

[20] = Toxicity in dark agouti rat model of collagen-induced arthritis assessed as adverse effect at 0.42 mg/kg, ip administered on day 17 and treated until day 31; assay type: organism-based; conditions: in vivo
How it was run: (§6)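 Collagen-induced arthritis in dark agouti rats given daily i.p. doses from day 17 in 2% (v/v) DMSO vehicle; n = 8 per group. Tolerability followed as average body weight measured three times weekly, plus general health observation; animals removed early for high arthritis score or declining health.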

[21] = Stability of compound in human HEK293 cells preincubated for 24 hrs followed by compound addition and subsequent removal of HEK293 cells in absence of ROS scavenger pyruvate; assay type: ADME, cell-based
[22] = Toxicity in dark agouti rat model of collagen-induced arthritis assessed as increase in body weight at 0.42 mg/kg, ip administered on day 17 and treated until day 31; assay type: organism-based; conditions: in vivo; how it was run: as §6
Rattus norvegicus [23] = assay: Antiarthritic activity in dark agouti rat model of collagen-induced arthritis assessed as decrease in disease severity at 0.42 mg/kg, ip administered on day 17 and treated until day 31 by macroscopic observation analysis; assay type: functional, organism-based; how it was run: as §2
[24] = as §4, with “HEK293” for “HL60”; assay type: cell-based; conditions: read-out: Ratio IC50; how it was run: as §5
HL-60 [25] = assay: Cytotoxicity against human HL60 cells assessed as reduction in cell viability incubated for 48 hrs in presence of ROS scavenger pyruvate by Alamar blue assay relative to parent compound; assay type: cell-based; conditions: hl-60, 48 h
[26] = Toxicity in dark agouti rat model of collagen-induced arthritis assessed as adverse effect at 0.36 mg/kg, ip administered on day 17 and treated until day 31; assay type: organism-based; conditions: in vivo; how it was run: as §6
[27] = Toxicity in dark agouti rat model of collagen-induced arthritis assessed as increase in body weight at 0.36 mg/kg, ip administered on day 17 and treated until day 31; assay type: organism-based; conditions: in vivo; how it was run: as §6
Rattus norvegicus [28] = assay: Antiarthritic activity in dark agouti rat model of collagen-induced arthritis assessed as decrease in disease severity at 0.36 mg/kg, ip administered on day 17 and treated until day 31 by macroscopic observation analysis; assay type: functional, organism-based; how it was run: as §2
Rattus norvegicus [29] = assay: Antiarthritic activity in dark agouti rat model of collagen-induced arthritis assessed as decrease in disease severity at 0.38 mg/kg, ip administered on day 17 and treated until day 31 by macroscopic observation analysis; assay type: functional, organism-based; how it was run: as §2
[30] = Toxicity in dark agouti rat model of collagen-induced arthritis assessed as increase in body weight at 0.38 mg/kg, ip administered on day 17 and treated until day 31; assay type: organism-based; conditions: in vivo; how it was run: as §6
[31] = Toxicity in dark agouti rat model of collagen-induced arthritis assessed as adverse effect at 0.38 mg/kg, ip administered on day 17 and treated until day 31; assay type: organism-based; conditions: in vivo; how it was run: as §6

| Structure (SMILES) | IC50 (HEK293 [1]) [nM] | half-life [3] [h] | Papp [4] [×10⁻⁶ cm/s] | t1/2 [5] [h] | IC50 (HL-60 [6]) [nM] | half-life [7] [h] | IC50 (HL-60 [8]) [nM] | half-life [9] [h] | CLint scaled [11] [mL/min/kg] | Activity (HL-60 [12]) [%] | IC50 (HeLa [13]) [nM] | IC50 (HeLa [14]) [nM] | Activity (HL-60 [15]) [%] | IC50 (HEK293 [16]) [nM] | further results |
| --- | --- | --- | --- | --- | --- | --- | --- | --- | --- | --- | --- | --- | --- | --- | --- |
| CN(Cc1cnc2nc(N)nc(NC(=O)OCc3ccccc3)c2n1)c1ccc(C(=O)N[C@@H](CCC(=O)O)C(=O)O)cc1 | > 1000 | > 24 | < 1.5 | > 24 | > 1000 |  |  |  |  |  |  |  |  |  | Drug metabolism [2]: Not Active |
| CN(Cc1cnc2nc(N)nc(N)c2n1)c1ccc(C(=O)N[C@@H](CCC(=O)O)C(=O)O)cc1 [METHOTREXATE] | 28.6 | > 24 | < 1.5 |  | 8.9 | > 24 | 9.8 | > 24 | 1.5 | 17 | 59.3 | 21 | 14 | 35 | Activity (Rattus norvegicus [10]): Active |
| Nc1nc(N)c2nc(CNc3ccc(C(=O)N[C@@H](CCC(=O)O)C(=O)O)cc3)cnc2n1 [AMINOPTERIN] |  |  |  |  | 2.5 |  | 3 |  |  |  | 3.6 | 8.3 |  |  |  |
| CN(Cc1cnc2nc(N)nc(NC(=O)OCc3ccc(B(O)O)cc3)c2n1)c1ccc(C(=O)N[C@@H](CCC(=O)O)C(=O)O)cc1 | 62.9 | 3.4 | < 1.5 | 0.29 | 40.3 | 107 | 203 | > 24 | 1.8 | 17 | 194 | 156 | 7 | 192 | selectivity ratio at 48 h [17]: 5; half-life [18]: 63.2 h; half-life [19]: 16.4 h; Activity [20]: Non-Toxic; t1/2 [21]: 16.1 h; Activity [22]: Non-Toxic; Activity (Rattus norvegicus [23]): Active; selectivity ratio at 48 h [24]: 5; fold change (FC) (HL-60 [25]): 20 |
| CN(Cc1cnc2nc(N)nc(N)c2n1)c1ccc(C(=O)N[C@@H](CCC(=O)N2CCSC2=O)C(=O)O)cc1 |  |  |  |  | 40 |  | 36 |  |  |  | 207 | 164 |  |  | Activity [26]: Non-Toxic; Activity [27]: Non-Toxic; Activity (Rattus norvegicus [28]): inactive |
| Nc1nc(N)c2nc(CN(Cc3ccc(B(O)O)cc3)c3ccc(C(=O)N[C@@H](CCC(=O)O)C(=O)O)cc3)cnc2n1 |  |  |  |  | 7.5 |  | 38.3 |  |  |  | 42.2 | 19.2 |  |  | Activity (Rattus norvegicus [29]): inactive; Activity [30]: Non-Toxic; Activity [31]: Non-Toxic |
